According to ChEMBL document CHEMBL2434820, “Design, synthesis, and biological evaluation of novel 2-ethyl-5-phenylthiazole-4-carboxamide derivatives as protein tyrosine phosphatase 1B inhibitors with improved cellular efficacy” (Eur J Med Chem, 2013):
One block for each molecule: values may come before it. The source made the active and inactive calls. The calls are words filed in the database; no cut-off is given here.

Columns and labels:
[1] = biological target: T1, Tyrosine-protein phosphatase non-receptor type 1 (Homo sapiens) (UniProt P18031); assay: Inhibition of PTP1B (unknown origin) expressed in CHO cells over-expressing human IR assessed as increase in insulin-mediated IR-beta phosphorylation preincubated for 2 hrs followed by insulin challenge for 10 mins by Western blotting analysis; assay type: cell-based
T1 sequence (whole entry): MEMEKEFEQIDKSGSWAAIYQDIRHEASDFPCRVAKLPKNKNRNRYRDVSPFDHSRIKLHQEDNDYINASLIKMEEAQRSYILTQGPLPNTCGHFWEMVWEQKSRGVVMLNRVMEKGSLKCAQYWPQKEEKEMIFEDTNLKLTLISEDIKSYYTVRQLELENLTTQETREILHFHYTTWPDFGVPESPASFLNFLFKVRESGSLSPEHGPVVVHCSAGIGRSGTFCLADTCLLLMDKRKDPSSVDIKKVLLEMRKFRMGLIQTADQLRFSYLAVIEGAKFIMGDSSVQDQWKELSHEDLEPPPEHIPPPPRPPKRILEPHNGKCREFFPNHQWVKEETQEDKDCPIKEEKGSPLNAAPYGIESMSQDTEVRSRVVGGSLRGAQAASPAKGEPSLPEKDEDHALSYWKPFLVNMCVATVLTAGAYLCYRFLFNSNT
Method in brief: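 CHO cells overexpressing human IR, grown in Ham's F-12 with 10% FBS at 37 °C, 5% CO2. Cells were serum-starved 2 h, then exposed to compound for 2 h (0.2% DMSO vehicle; 1 mM sodium orthovanadate as positive control). They were then stimulated with 10 nM insulin for 10 min. Lysates were run on 8% SDS-PAGE and immunoblotted with anti-pTyr, using β-actin as the loading control.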

[2] = biological target: T2, Tyrosine-protein phosphatase non-receptor type 1 (Homo sapiens, UniProt P18031); assay: Inhibition of GST-tagged PTP1B (unknown origin) using pNPP as substrate measured for 2 mins by colorimetric analysis
T2 sequence (P18031 whole entry): T1 sequence (whole entry)

[3] = biological target: T3, M-phase inducer phosphatase 2 (Homo sapiens, UniProt P30305); assay: Inhibition of CDC25B (unknown origin)
T3 sequence (P30305 whole entry): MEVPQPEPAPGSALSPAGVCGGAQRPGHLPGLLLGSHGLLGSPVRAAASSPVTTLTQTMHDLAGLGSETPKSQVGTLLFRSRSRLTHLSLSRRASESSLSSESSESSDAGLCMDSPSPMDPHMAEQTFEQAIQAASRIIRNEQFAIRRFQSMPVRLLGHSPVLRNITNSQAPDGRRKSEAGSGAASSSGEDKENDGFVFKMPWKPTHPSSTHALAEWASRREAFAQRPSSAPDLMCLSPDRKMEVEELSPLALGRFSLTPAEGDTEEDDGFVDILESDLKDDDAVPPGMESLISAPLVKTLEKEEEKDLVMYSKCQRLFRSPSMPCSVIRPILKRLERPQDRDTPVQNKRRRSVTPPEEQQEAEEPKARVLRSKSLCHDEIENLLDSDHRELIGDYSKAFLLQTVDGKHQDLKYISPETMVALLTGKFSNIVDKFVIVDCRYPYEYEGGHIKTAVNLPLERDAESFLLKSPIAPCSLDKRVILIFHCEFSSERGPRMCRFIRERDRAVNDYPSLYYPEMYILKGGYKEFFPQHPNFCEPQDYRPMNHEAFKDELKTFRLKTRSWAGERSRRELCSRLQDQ

[4] = organism: Homo sapiens; assay: Selectivity ratio of IC50 for TCPTP (unknown origin) to IC50 for GST-tagged PTP1B (unknown origin)
[5] = biological target: Receptor-type tyrosine-protein phosphatase F (Homo sapiens, UniProt P10586); assay: Inhibition of LAR (unknown origin)
[6] = biological target: Tyrosine-protein phosphatase non-receptor type 6 (Homo sapiens, UniProt P29350); assay: Inhibition of SHP-1 (unknown origin)
[7] = biological target: T4, Tyrosine-protein phosphatase non-receptor type 11 (Homo sapiens, UniProt Q06124); assay: Inhibition of SHP-2 (unknown origin)
T4 sequence (Q06124 whole entry): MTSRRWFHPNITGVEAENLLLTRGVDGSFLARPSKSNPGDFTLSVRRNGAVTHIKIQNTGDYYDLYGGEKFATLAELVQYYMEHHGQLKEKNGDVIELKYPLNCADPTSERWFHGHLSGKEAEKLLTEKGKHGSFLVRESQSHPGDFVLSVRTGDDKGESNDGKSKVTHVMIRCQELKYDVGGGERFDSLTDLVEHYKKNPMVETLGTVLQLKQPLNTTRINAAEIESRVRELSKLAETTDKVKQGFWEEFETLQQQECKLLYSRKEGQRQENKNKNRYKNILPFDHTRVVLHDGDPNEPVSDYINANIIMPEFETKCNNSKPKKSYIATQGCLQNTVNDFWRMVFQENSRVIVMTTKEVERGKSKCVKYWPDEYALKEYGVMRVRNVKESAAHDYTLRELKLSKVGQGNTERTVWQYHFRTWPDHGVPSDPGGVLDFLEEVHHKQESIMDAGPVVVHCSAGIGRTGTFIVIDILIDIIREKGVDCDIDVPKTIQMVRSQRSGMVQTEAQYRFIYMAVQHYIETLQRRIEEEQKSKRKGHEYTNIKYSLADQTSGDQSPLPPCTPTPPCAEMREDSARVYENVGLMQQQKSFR

[8] = biological target: T5, Tyrosine-protein phosphatase non-receptor type 2 (Homo sapiens, UniProt P17706); assay: Inhibition of TCPTP (unknown origin)
T5 sequence (P17706 whole entry): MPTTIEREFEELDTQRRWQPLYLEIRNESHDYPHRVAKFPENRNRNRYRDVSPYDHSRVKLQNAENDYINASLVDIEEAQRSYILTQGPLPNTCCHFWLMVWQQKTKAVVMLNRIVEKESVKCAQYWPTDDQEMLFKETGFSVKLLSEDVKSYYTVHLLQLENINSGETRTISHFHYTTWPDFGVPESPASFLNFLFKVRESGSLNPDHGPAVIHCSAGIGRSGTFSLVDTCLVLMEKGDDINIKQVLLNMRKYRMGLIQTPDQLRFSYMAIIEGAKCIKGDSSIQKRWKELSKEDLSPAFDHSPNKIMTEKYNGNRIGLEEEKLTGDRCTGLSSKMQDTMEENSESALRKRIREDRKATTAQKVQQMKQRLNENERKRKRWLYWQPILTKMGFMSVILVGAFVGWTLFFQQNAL

[9] = biological target: T1, Tyrosine-protein phosphatase non-receptor type 1 (Homo sapiens); conditions: CHO, 1.25 to 10 uM

Sequence of Receptor-type tyrosine-protein phosphatase F (P10586 whole entry): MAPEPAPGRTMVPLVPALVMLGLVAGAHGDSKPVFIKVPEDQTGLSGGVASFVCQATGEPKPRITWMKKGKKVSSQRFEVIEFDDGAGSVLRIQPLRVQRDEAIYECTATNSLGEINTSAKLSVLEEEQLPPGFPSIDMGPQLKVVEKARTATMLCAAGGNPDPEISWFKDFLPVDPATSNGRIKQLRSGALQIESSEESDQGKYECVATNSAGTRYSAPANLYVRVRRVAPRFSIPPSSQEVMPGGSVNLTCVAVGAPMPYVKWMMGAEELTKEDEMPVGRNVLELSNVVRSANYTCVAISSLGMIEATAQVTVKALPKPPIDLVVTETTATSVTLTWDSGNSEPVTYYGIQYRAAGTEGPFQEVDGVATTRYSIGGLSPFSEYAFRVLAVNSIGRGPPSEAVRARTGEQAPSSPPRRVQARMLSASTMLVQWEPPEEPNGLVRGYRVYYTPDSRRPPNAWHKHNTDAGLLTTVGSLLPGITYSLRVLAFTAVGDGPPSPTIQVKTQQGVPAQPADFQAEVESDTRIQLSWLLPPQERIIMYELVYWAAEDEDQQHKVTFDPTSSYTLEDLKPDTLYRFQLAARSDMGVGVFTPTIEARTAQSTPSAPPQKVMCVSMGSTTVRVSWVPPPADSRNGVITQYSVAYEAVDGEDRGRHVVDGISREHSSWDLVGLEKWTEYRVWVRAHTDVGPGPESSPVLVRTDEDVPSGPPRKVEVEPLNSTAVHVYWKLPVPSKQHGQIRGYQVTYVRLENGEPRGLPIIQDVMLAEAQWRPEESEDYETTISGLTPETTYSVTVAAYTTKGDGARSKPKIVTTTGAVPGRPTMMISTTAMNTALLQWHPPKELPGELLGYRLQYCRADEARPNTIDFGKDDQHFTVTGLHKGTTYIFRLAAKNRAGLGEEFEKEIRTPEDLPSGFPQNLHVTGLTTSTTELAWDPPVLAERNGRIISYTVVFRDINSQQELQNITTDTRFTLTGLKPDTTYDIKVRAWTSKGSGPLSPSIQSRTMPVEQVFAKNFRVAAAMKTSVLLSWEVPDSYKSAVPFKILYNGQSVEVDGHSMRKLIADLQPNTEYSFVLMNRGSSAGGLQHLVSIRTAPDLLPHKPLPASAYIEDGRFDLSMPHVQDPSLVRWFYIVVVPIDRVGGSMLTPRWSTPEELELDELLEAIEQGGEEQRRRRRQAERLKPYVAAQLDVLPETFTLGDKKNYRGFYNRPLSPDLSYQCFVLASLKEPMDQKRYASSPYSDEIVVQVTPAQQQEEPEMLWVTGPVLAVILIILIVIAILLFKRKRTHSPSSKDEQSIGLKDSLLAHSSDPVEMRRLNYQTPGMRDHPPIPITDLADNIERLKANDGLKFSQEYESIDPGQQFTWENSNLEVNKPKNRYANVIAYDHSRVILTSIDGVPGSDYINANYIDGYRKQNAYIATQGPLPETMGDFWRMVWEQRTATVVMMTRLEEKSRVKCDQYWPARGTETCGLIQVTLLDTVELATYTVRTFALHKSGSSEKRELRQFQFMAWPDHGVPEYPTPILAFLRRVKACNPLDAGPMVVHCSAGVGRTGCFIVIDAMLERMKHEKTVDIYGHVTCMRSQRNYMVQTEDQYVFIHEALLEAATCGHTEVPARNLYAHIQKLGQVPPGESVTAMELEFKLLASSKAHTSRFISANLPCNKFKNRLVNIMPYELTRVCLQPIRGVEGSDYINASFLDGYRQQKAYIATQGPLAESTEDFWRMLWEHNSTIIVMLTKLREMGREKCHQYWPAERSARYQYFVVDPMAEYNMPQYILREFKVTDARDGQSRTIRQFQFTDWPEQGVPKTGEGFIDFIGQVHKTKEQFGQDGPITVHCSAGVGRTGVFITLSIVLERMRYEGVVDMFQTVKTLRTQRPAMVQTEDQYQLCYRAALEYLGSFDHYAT
Sequence of Tyrosine-protein phosphatase non-receptor type 6 (P29350 whole entry): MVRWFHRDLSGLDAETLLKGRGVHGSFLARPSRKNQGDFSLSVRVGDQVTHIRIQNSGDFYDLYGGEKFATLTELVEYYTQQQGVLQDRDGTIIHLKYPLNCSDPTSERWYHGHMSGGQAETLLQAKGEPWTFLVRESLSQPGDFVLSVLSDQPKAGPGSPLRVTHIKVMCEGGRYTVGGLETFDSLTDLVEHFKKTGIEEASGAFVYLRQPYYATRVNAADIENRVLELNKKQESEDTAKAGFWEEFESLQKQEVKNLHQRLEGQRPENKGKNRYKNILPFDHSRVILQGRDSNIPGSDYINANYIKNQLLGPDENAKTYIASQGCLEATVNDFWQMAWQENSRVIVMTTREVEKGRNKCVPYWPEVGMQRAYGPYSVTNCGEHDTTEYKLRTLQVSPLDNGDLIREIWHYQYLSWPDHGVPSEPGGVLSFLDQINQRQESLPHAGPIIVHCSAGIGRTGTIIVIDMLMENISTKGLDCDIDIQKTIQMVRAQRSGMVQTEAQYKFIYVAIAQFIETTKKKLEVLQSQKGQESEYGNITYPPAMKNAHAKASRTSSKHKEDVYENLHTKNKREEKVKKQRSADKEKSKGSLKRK

SMILES: O=C(CCc1c[nH]c2ccccc12)N[C@@H](Cc1ccc(OCc2ccccc2)cc1)c1nc(C(=O)Nc2ccc(C(=O)O)cc2)c(-c2ccccc2)s1
IC50 [2]: 2.28 µM

SMILES: O=C(CCc1c[nH]c2ccccc12)N[C@@H](Cc1ccc(OCc2ccccc2)cc1)c1nc(C(=O)Nc2ccc(Cl)c(C(=O)O)c2)c(-c2ccccc2)s1
IC50 [2]: 1.42 µM
IC50 [3]: 4.94 µM
Ratio IC50 [4]: 2.4
IC50 [5]: > 20 µM
IC50 [6]: 8.79 µM
IC50 [7]: 6.79 µM
IC50 [8]: 3.36 µM

SMILES: O=C(CCc1c[nH]c2ccccc12)N[C@@H](Cc1ccc(OCc2ccccc2)cc1)c1nc(C(=O)Nc2cc(Cl)ccc2C(=O)O)c(-c2ccccc2)s1
IC50 [2]: 0.71 µM

SMILES: COC(=O)c1cccc(NC(=O)c2nc([C@H](Cc3ccc(OCc4ccccc4)cc3)NC(=O)C3CCCCC3)sc2-c2ccccc2)c1
IC50 [2]: 3.79 µM

SMILES: O=C(CCc1c[nH]c2ccccc12)N[C@@H](Cc1ccc(OCc2ccccc2)cc1)c1nc(C(=O)Nc2ccc(C(=O)O)c(F)c2)c(-c2ccccc2)s1
IC50 [2]: 2.56 µM

SMILES: O=C(CCc1c[nH]c2ccccc12)N[C@@H](Cc1ccc(OCc2ccccc2)cc1)c1nc(C(=O)Nc2ccc(F)c(C(=O)O)c2)c(-c2ccccc2)s1
IC50 [2]: 1.62 µM

SMILES: O=C(CCc1c[nH]c2ccccc12)N[C@@H](Cc1ccc(OCc2ccccc2)cc1)c1nc(C(=O)Nc2cccc(F)c2C(=O)O)c(-c2ccccc2)s1
IC50 [2]: 4.18 µM

SMILES: O=C(CCc1c[nH]c2ccccc12)N[C@@H](Cc1ccc(OCc2ccccc2)cc1)c1nc(C(=O)Nc2ccc(F)cc2C(=O)O)c(-c2ccccc2)s1
IC50 [2]: 2.82 µM

SMILES: O=C(CCc1c[nH]c2ccccc12)N[C@@H](Cc1ccc(OCc2ccccc2)cc1)c1nc(C(=O)Nc2ccccc2C(=O)O)c(-c2ccccc2)s1
IC50 [2]: 5.56 µM

SMILES: O=C(CCc1c[nH]c2ccccc12)N[C@@H](Cc1ccc(OCc2ccccc2)cc1)c1nc(C(=O)Nc2cc(Br)ccc2C(=O)O)c(-c2ccccc2)s1
IC50 [2]: 1.18 µM

SMILES: O=C(CCc1c[nH]c2ccccc12)N[C@@H](Cc1ccc(OCc2ccccc2)cc1)c1nc(C(=O)Nc2cc(C(=O)O)ccc2F)c(-c2ccccc2)s1
IC50 [2]: 1.12 µM
IC50 [3]: 9.74 µM
Ratio IC50 [4]: 3.6
IC50 [5]: > 20 µM
IC50 [6]: 10.6 µM
IC50 [7]: 10.1 µM
IC50 [8]: 3.98 µM

SMILES: O=C(CCc1c[nH]c2ccccc12)N[C@@H](Cc1ccc(OCc2ccccc2)cc1)c1nc(C(=O)Nc2cccc(C(=O)O)c2)c(-c2ccccc2)s1
IC50 [2]: 1.01 µM
IC50 [3]: 7.37 µM
Ratio IC50 [4]: 3.3
IC50 [5]: > 20 µM
inhibition [1]: Dose-dependent effect
IC50 [6]: 7.53 µM
IC50 [7]: 5.3 µM
IC50 [8]: 3.38 µM

SMILES: O=C(O)c1cccc(NC(=O)c2nc([C@H](Cc3ccc(OCc4ccccc4)cc3)NC(=O)C3CCCCC3)sc2-c2ccccc2)c1
IC50 [2]: 1.17 µM
IC50 [3]: 2.51 µM
Ratio IC50 [4]: 3.4
IC50 [5]: > 20 µM
IC50 [6]: 6.93 µM
IC50 [7]: 11.7 µM
IC50 [8]: 3.97 µM

SMILES: COC(=O)c1ccccc1NC(=O)c1csc([C@H](Cc2ccc(OCc3ccccc3)cc2)NC(=O)C2CCCCC2)n1
IC50 [2]: 8.79 µM

SMILES: O=C(CCc1c[nH]c2ccccc12)N[C@@H](Cc1ccc(OCc2ccccc2)cc1)c1nc(C(=O)Nc2ccc(C(=O)O)cc2F)c(-c2ccccc2)s1
IC50 [2]: 0.77 µM

SMILES: COC(=O)c1cccc(NC(=O)c2nc([C@H](Cc3ccc(OCc4ccccc4)cc3)NC(=O)CCc3c[nH]c4ccccc34)sc2-c2ccccc2)c1
IC50 [2]: 2.68 µM

SMILES: COC(=O)c1ccc(NC(=O)c2csc([C@H](Cc3ccc(OCc4ccccc4)cc3)NC(=O)C3CCCCC3)n2)cc1
IC50 [2]: 4.42 µM

More lines, now with the values ahead:

inhibition [1]: inactive
SMILES: CCOC(=O)/C(C)=C\C(C)=C\c1csc([C@H](Cc2ccc(OCc3ccccc3)cc2)NC(=O)C2CCCCC2)n1

IC50 [2]: 6 µM
SMILES: O=C(O)c1cccc(NC(=O)c2csc([C@H](Cc3ccc(OCc4ccccc4)cc3)NC(=O)C3CCCCC3)n2)c1

IC50 [2]: 10.6 µM
SMILES: COC(=O)c1cccc(NC(=O)c2csc([C@H](Cc3ccc(OCc4ccccc4)cc3)NC(=O)C3CCCCC3)n2)c1

IC50 [2]: 10.9 µM
inhibition [9]: Active
SMILES: C/C(=C/C(C)=C/c1nc([C@H](Cc2ccc(OCc3ccccc3)cc2)NC(=O)C2CCCCC2)sc1-c1ccccc1)C(=O)O

IC50 [2]: 9.54 µM
inhibition [1]: inactive
SMILES: CCOC(=O)/C(C)=C\C(C)=C\c1nc([C@H](Cc2ccc(OCc3ccccc3)cc2)NC(=O)C2CCCCC2)sc1CC(C)C

IC50 [2]: 8.44 µM
inhibition [1]: inactive
SMILES: CCOC(=O)/C(C)=C\C(C)=C\c1nc([C@H](Cc2ccc(OCc3ccccc3)cc2)NC(=O)C2CCCCC2)sc1-c1ccccc1

IC50 [2]: 4.88 µM
SMILES: O=C(O)c1ccc(NC(=O)c2csc([C@H](Cc3ccc(OCc4ccccc4)cc3)NC(=O)C3CCCCC3)n2)cc1

IC50 [2]: 14.7 µM
inhibition [1]: inactive
SMILES: C/C(=C/C(C)=C/c1csc([C@H](Cc2ccc(OCc3ccccc3)cc2)NC(=O)C2CCCCC2)n1)C(=O)O

IC50 [2]: 8.12 µM
SMILES: O=C(Nc1ccccc1C(=O)O)c1csc([C@H](Cc2ccc(OCc3ccccc3)cc2)NC(=O)C2CCCCC2)n1

IC50 [2]: 13.5 µM
inhibition [1]: inactive
SMILES: CCOC(=O)/C(C)=C\C(C)=C\c1nc([C@H](Cc2ccc(OCc3ccccc3)cc2)NC(=O)C2CCCCC2)sc1C
